ChEMBL document CHEMBL1921719, “Synthesis and activity study of phosphonamidate dipeptides as potential inhibitors of VanX” (Bioorg Med Chem Lett, 2011)
≈ marks a conversion by molar mass, not a printed value.

Columns and labels:
Staphylococcus aureus [1] = assay: Antibacterial activity against Staphylococcus aureus ATCC 25923 after 24 hrs by macrodilution broth method; type: functional; settings: ATCC 25923, 24 h
How it was run: (§1)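 CLSI tube macrodilution broth method, with MIC as the read-out. Test strains were S. aureus ATCC 25923 and two clinical MRSA isolates. Cultures of about 10⁸ CFU/ml in Mueller–Hinton medium and phosphonamidate (2 mM stock in ddH₂O) were added in sequence to a vancomycin dilution series from 128 down to 0.125. Tubes were incubated for 24 h at 37 °C.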

Staphylococcus aureus [2] = assay: Antibacterial activity against Staphylococcus aureus ATCC 25923 after 24 hrs by macrodilution broth method relative to untreated control; type: functional
[3] = Inhibition of VanX using D-Ala-D-Ala as substrate preincubated for 30 mins before substrate addition measured after 150 secs by UV-Vis spectrometry
How it was run: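 The enzyme was recombinant VanX, expressed as an MBP fusion in E. coli BL21(DE3) at 30 °C with 1 mM IPTG induction for 75 min. It was purified on amylose resin, eluted with 20 mM Tris pH 7.6, 10 mM maltose and 200 mM NaCl. Thrombin then cleaved off the MBP, followed by a Q-Sepharose step. IC₅₀ was determined by a previously reported method.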

Staphylococcus aureus [4] = assay: Antibacterial activity against methicillin-resistant Staphylococcus aureus isolate 1 after 24 hrs by macrodilution broth method; type: functional; settings: isolate 1, 24 h; how it was run: as §1
Staphylococcus aureus [5] = assay: Antibacterial activity against methicillin-resistant Staphylococcus isolate 2 after 24 hrs by macrodilution broth method; type: functional; settings: isolate 2, 24 h; how it was run: as §1
[6] = Partial competitive inhibition of VanX

| Compound | MIC (Staphylococcus aureus [1]) [µg/mL] | fold change (FC) (Staphylococcus aureus [2]) | IC50 [3] [µM] | MIC (Staphylococcus aureus [4]) [µg/mL] | MIC (Staphylococcus aureus [5]) [µg/mL] | Ki [6] [µM] |
| --- | --- | --- | --- | --- | --- | --- |
| C[C@H](N)P(=O)(O)NCC(=O)O | 0.25 (≈ 1.37 µM) | 8 | 390 | 1 (≈ 5.49 µM) | 1 (≈ 5.49 µM) | – |
| CC(C)[C@@H](NP(=O)(O)[C@H](C)N)C(=O)O | 2 (≈ 8.92 µM) | – | 1120 | 1 (≈ 4.46 µM) | 2 (≈ 8.92 µM) | – |
| C[C@H](N)P(=O)(O)N[C@H](Cc1ccccc1)C(=O)O | 2 (≈ 7.35 µM) | – | 4130 | 1 (≈ 3.67 µM) | 2 (≈ 7.35 µM) | – |
| CC(C)C[C@@H](NP(=O)(O)[C@H](C)N)C(=O)O | 2 (≈ 8.4 µM) | – | 2820 | 1 (≈ 4.2 µM) | 2 (≈ 8.4 µM) | – |
| C[C@H](N)P(=O)(O)N[C@H](C)C(=O)O | 2 (≈ 10.2 µM) | – | 700 | 1 (≈ 5.1 µM) | 2 (≈ 10.2 µM) | 36 |
